EWS-Fli block: blocks EWS/Fli oncoprotein-driven transcription | A673 NR0B1-luciferase reporter, viability-normalised | inhibition, % at 12.6 µM | 350,000 compounds, 0.67% hits | AID 651661;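 active = mean inhibition of at least 50% after viability correction, with every replicate also passing that limit; inconclusive = mean reaches 50% but only one of two replicates passes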;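 also: firefly luciferase signal divided by Alamar Blue viability fluorescence both relative to DMSO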
FN deposition inh: fibronectin deposition inhibition | AH1F fibroblasts, Alexa488-fibronectin deposition fluorescence, overnight | inhibition, % at 12.6 µM | 350,000 compounds, 0.086% hits | AID 743247;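 active = mean inhibition across replicates of 30% or more, regardless of how many single replicates reach that level; inconclusive = mean under 30% yet at least half of replicates reach 30%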
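Material: AH1F fibroblast monolayer depositing Alexa488-labelled fibronectin into matrix / Amount: 10000 AH1F cells per well / Signal: fluorescence 485/525 nm / Medium: DMEM, 2% serum / Compound: single dose, pinned / Incubation: 1 h cell adhesion before compound, then overnight fibronectin incubation / Reagent: Alexa488-FN, 24 nM final / Read-out: inhibition of fibronectin deposition signal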
MLL AF4-AF9 inh: inhibitors of human MLL-AF4/AF9 interaction; AlphaScreen, biotin-AF4 peptide binding to FLAG-AF9; inhibition, % at 10 µM; P42568; 350,000 compounds, 0.47% hits;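 active = every replicate reaching a set inhibition limit, whatever the replicate mean, cut at about 25% in these data; inconclusive = mean inhibition reaches that limit but some replicates miss it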
Target sequence (P42568 whole entry, looked up): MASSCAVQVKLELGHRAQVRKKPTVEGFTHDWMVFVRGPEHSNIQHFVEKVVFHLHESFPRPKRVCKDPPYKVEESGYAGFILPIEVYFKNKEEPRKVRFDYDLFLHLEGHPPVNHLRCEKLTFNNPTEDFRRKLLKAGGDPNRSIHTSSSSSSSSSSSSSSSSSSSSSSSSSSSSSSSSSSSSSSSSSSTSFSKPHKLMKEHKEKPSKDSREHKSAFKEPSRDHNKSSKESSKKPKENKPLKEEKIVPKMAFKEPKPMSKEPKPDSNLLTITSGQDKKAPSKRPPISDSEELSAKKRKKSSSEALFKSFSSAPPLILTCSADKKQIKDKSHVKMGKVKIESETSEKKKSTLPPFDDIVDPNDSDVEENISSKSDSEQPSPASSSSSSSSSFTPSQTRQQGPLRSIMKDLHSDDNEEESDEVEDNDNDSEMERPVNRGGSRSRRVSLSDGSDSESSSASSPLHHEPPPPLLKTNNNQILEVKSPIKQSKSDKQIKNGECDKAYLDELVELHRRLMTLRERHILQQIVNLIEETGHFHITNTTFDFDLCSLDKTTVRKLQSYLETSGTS
N-glyco inh: N-linked glycosylation inhibition. D54 ERlucT glycosylation luciferase reporter, 24 h; percent of 100 nM tunicamycin response. 360,000 compounds, 0.23% hits. reporter increase, % at 12.5 µM;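 active = mean luciferase reporter signal, scaled so untreated is 0 and the glycosylation-blocking control 100, at or above a set limit in every replicate; inconclusive = mean reaches the limit but not every replicate does; inactive = mean below the limit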;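 also: luciferase carries N-glycosylation sites so blocking glycosylation raises the light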
PAX8 reporter: inhibitors of PAX8 transcriptional activity in RMG-I cells; 360,000 compounds, 1.2% hits; RMG-I TPO-luciferase reporter, SteadyGlo, 24 h; inhibition, % at 12.6 µM;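 active = mean replicate inhibition at least 60% with every replicate also reaching 60%; inconclusive = only one of the two criteria is met; inactive = mean below 60% and not all replicates reaching 60%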;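 also: luciferase light reporting Pax8 driven TPO promoter activity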
Env fusion inh: HIV envelope-mediated fusion inhibition. HeLa-JRFL Env/CEM21 cell fusion, luciferase. inhibition, % at 12.3 µM. 360,000 compounds, 1.1% hits;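 active = mean replicate inhibition score of at least 50 and every replicate individually at or above 50; inconclusive = only one of the two criteria met; inactive = mean below 50 and not all replicates reaching 50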
A number is an active result; i = inactive; ? = inconclusive; nt = no result given; [ ] = remark or other dose. An excerpt weighted towards active compounds, which were near 2.5% of everything screened.

SMILES	EWS-Fli block	FN deposition inh	MLL AF4-AF9 inh	N-glyco inh	PAX8 reporter	Env fusion inh
C[C@@H]1CCCCO[C@H](CN(C)C(=O)Nc2ccc(C(F)(F)F)cc2)[C@H](C)CN([C@@H](C)CO)C(=O)c2cc(NC(=O)c3ccncc3)ccc2O1	i	i	i	nt	i	i
O=[N+]([O-])c1cc(C(F)(F)F)ccc1NCCCCNS(=O)(=O)c1ccc2ccccc2c1	nt	nt	nt	i	nt	62
CC(C)(C)c1nc(C(C)(C)C)c(Br)c(=O)[nH]1	i	i	i	i	i	72
COc1ccc(O)c(/C=N/NC(=O)c2ccc(N3CCCC3=O)cc2)c1	i	i	i	i	105.6	i
CC(=O)c1sc2c(c1OC(=O)c1ccccc1)c(=O)n(-c1ccccc1)c(=S)n2-c1ccccc1	i	nt	i	i	i	62
Cc1c(CCOC(=O)C23CC4(C)CC(C)(CC(C)(C4)C2)C3)sc[n+]1CC(=O)c1ccccc1	i	nt	i	i	i	62
CN(Cc1nccn1C)C(=O)c1cc(COc2ccc3ncccc3c2)on1	i	i	i	i	i	i
C[C@@H]1CCCCO[C@H](CN(C)C(=O)Nc2ccccc2)[C@H](C)CN([C@@H](C)CO)C(=O)c2cc(NC(=O)Nc3ccc(F)cc3)ccc2O1	i	nt	i	nt	i	i
CCOc1ccc(OCC(=O)Nc2cccc(S(=O)(=O)NC3=NCCC3)c2)cc1	i	i	i	i	i	nt
CCC(=O)N1CC2(CCN(Cc3ccc(Cl)cc3)CC2)c2c([nH]c3cc(OC)ccc23)[C@H]1CO	i	nt	32.2	nt	nt	nt
O=C(Cc1cccs1)N/N=C/C=C/c1ccccc1	i	i	i	i	107	i
COc1ccc(NC(=O)N(C)C[C@@H]2Oc3ccc(NC(=O)Nc4ccc(F)cc4)cc3C(=O)N([C@@H](C)CO)C[C@@H]2C)cc1	i	nt	i	nt	nt	i
Cn1cnc([N+](=O)[O-])c1S(=O)(=O)c1cccc(Cl)c1	i	i	i	?	83.1	i
C[C@@H]1CCCCO[C@H](CN(C)S(=O)(=O)c2ccc(Cl)cc2)[C@H](C)CN([C@@H](C)CO)C(=O)c2cc(NC(=O)Nc3ccc(F)cc3)ccc2O1	i	i	i	nt	70	i
Cc1nc(NC(=O)c2cc3ccccc3o2)sc1C	i	i	i	i	i	i
CCC(C(=O)Nc1cc(C(=O)Nc2cc(C)ccn2)ccc1Cl)c1ccccc1 (stereo not drawn)	i	i	i	i	69.4	nt
CCOc1ccc(N2CC(NS(=O)(=O)c3cccs3)CC2=O)cc1 (stereo not drawn)	i	i	i	i	i	55.8
COc1cc(NC(C)CCCN)c2ncccc2c1 (stereo not drawn)	i	i	30.7	i	65.9	nt
CCC(C)(C)c1ccc(OCCCC[n+]2ccccc2)c(C(C)(C)CC)c1	i	nt	30	i	88	77
CCC(=O)N1CC2(CN(Cc3ccccc3Cl)C2)c2c([nH]c3cc(OC)ccc23)[C@@H]1CO	i	nt	28.5	nt	i	nt
O=C(NCc1ccccc1)c1c[nH]c2ccc(S(=O)(=O)Nc3ccc4c(c3)OCCO4)cc2c1=O	nt	nt	nt	i	nt	nt
O=S(=O)(NCc1ccccc1)c1ccc(-c2cnc(C3CC3)o2)cc1	i	i	i	i	i	i
Cc1noc(C)c1NC(=O)N(C)C[C@H]1Oc2ccc(NS(C)(=O)=O)cc2CC(=O)N([C@@H](C)CO)C[C@@H]1C	i	nt	nt	nt	i	i
COc1cc(C#Cc2c(-c3cncn3C)n(C)c3ccc(-c4cc(OC)c(OC)c(OC)c4)cc23)cc(OC)c1	i	i	i	i	73.3	i
Cc1cc(Cl)ccc1OCC(=O)NNC(=O)C1CSC2(C)CCC(=O)N12 (stereo not drawn)	i	i	i	i	nt	71
SMILES	EWS-Fli block	FN deposition inh	MLL AF4-AF9 inh	N-glyco inh	PAX8 reporter	Env fusion inh
Clc1ccc(OCCOCCNCc2ccccc2)cc1Cl	i	i	i	i	i	55.5
N#Cc1ccc(-c2ccc(C3[C@@H]4CN(C(=O)C5CC5)C[C@H]3N4)cc2)cc1 (stereo partly drawn)	i	i	i	nt	98	nt
COc1cc(C(=O)OCCCc2cc3ccccc3c(=O)o2)cc(OC)c1OC	i	i	i	i	i	i
Cc1noc(C)c1NC(=O)N(C)C[C@@H]1Oc2ccc(NC(=O)Nc3ccccc3)cc2C(=O)N([C@H](C)CO)C[C@@H]1C	i	nt	i	nt	i	i
O=C(c1ccoc1)N1CCN(c2cc(-c3ccncc3)nc3cc(-c4cccc(Cl)c4)nn23)CC1	i	i	i	i	i	i
O=C(c1ccncc1)N1CC(=O)N2[C@H](C1)[C@@H](c1ccc(-c3ccccc3)cc1)[C@@H]2CO	54	nt	i	nt	i	nt
Cc1ccc(S(=O)(=O)Nc2ccc3c(c2)C(=O)N([C@H](C)CO)C[C@@H](C)[C@@H](CN(C)Cc2ccc4c(c2)OCO4)OCCCC[C@@H](C)O3)cc1	i	nt	i	nt	97.0	i
Cc1nn(Cc2c(F)c(F)c(F)c(F)c2F)c(C)c1NC(=O)c1cccc(COc2ccc(Cl)cc2)c1	nt	nt	nt	i	nt	63
CO[C@@H]1CN(C)C(=O)c2cc(NC(=O)C3CC3)ccc2OC[C@H](C)N(C(=O)c2cnccn2)C[C@@H]1C	i	i	i	nt	i	nt
CC(C)(C)n1nc(Cc2cccc3ccccc23)c2c(N)ncnc21	i	i	i	i	i	82
CCOC(=O)C1CCCN(C(=O)c2ccc3c(=O)n(CCOC)c(=S)[nH]c3c2)C1 (stereo not drawn)	nt	nt	nt	i	nt	66
CC(C)NC(=O)Nc1ccc2c(c1)C(=O)N([C@@H](C)CO)C[C@@H](C)[C@@H](CN(C)C(=O)CCC(F)(F)F)OCCCC[C@@H](C)O2	nt	i	i	nt	i	86.0[16.7 µM]
C[C@H](CO)N1C[C@H](C)[C@@H](CN(C)Cc2ccccc2F)Oc2cc(C3=CCCC3)ccc2S1(=O)=O	i	i	i	nt	nt	i
Cn1ccc2c(-c3ccc(F)nc3)cc3c(c21)C1CCC3O1 (stereo not drawn)	i	i	i	i	i	i
CCOc1ccc(/C=C/C(=O)c2ccccc2)cc1OC	nt	i	nt	26	i	i
CNC[C@@H]1Oc2c(cccc2N(C)C)C(=O)N([C@H](C)CO)C[C@H]1C	i	i	i	nt	i	i
O=C(Nc1ccc(F)cc1)N[C@@H]1CC[C@@H](CCNC(=O)c2cc(Cl)cc(Cl)c2)O[C@@H]1CO	i	nt	i	nt	i	i
CCCC(=O)N1CCN(c2ccc(NC(=O)c3ccc(Br)o3)cc2)CC1	nt	nt	nt	i	nt	nt
O=S(=O)(c1ccccc1)N1C[C@@H]2N[C@H](C1)C2c1ccc(-c2ccccc2)cc1 (stereo partly drawn)	i	i	i	nt	i	nt
Cn1c(-c2ccccc2)c[n+]2c1-c1ccccc1C2	i	i	i	i	i	57
COc1ccc(NC(=O)c2ccco2)cc1NC(=O)c1cccc(OC(C)C)c1	nt	i	nt	i	i	113
O=C(CN1CCOCC1)N1CCCCN2[C@H](CO)[C@H](c3ccc(C#Cc4ccccc4)cc3)[C@H]2C1	i	nt	i	nt	i	nt
N#Cc1ccc(NC(=O)COC(=O)CNC(=O)C2CCCCC2)cc1	nt	nt	nt	i	nt	nt
c1ccc2c(NCC3CCCO3)nc(N3CCCCC3)nc2c1 (stereo not drawn)	i	i	?	i	63.4	i
